M1 ag: agonists of M1 muscarinic receptor; CHO-M1 cells, Fluo-4 calcium fluorescence, agonist mode; stronger effect = higher value; B-score at 10 µM; actives 3% (n = 64,000);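 active means fluorescence rise, raw or as B-score row- and column-corrected plate score, outside the 99.7% band of its plate's samples, either direction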
mHtt clearance: mutant huntingtin protein clearance; HeLa Exon1htt(103Q)mCFP, aggregate imaging; zero = plate's median compound well; inhibition, % at 1.5 µM; actives 0.42% (n = 47,000); AID 853;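 active means inhibition of aggregate fluorescence above about 70%, also judged a hit by eye on the cell image, limit read from the data, passing the limit was not always enough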;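 further: cells exposed to compound for three days before fixation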
D1 mod: D1 dopamine receptor (human) allosteric modulation; HEK293 D1, CRE-luciferase, dopamine EC30 potentiation; actives deviate in either direction; B-score at 10 µM; actives 5.9% (n = 58,000);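 active means luminescence count or its row- and column-corrected plate score outside the 99.7% band of the plate's sample wells, on either side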
Target sequence (P21728 whole entry, looked up): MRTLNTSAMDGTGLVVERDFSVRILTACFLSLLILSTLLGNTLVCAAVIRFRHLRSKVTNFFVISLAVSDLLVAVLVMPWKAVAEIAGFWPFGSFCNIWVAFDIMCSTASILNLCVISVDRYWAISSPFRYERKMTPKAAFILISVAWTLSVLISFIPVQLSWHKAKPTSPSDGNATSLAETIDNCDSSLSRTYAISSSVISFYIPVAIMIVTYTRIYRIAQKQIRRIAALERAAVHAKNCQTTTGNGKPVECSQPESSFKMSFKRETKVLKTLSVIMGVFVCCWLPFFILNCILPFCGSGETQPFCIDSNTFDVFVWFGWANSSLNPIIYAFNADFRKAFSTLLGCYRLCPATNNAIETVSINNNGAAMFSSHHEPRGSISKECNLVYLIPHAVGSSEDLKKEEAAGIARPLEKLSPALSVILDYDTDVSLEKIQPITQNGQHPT
Jurkat viability: cytotoxicity toward Jurkat cells; Jurkat E6.1 viability, ATP luminescence, 48 h; inhibition, % at 4 µM; actives 1.2% (n = 56,000);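 active means inhibition above the mean inhibition of all tested compounds plus 3 SD, cut at about 28% in these data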
HEK293 NFkB inh: inhibitors of the PMA/ionomycin-induced NF-kB reporter in HEK293 cells | HEK-293 NF-kB luciferase reporter, luminescence | inhibition, % at 3 µM | actives 0.21% (n = 62,000) | AID 465;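 active means inhibition above the mean of all tested compounds plus 3 SD, cut at about 40% in these data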;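 further: 0% = stimulated DMSO wells and 100% = 10 µM reference inhibitor 5653914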
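System – HEK-293 cells with stable firefly luciferase reporter driven by four HIV NF-kB elements · Doses – one dose, 3 µM · Schedule – 1 h compound pre-incubation, 16 h PMA/ionomycin at 37 °C · Technique – luminescence from luciferase substrate reagent · Measure – percent inhibition normalized per plate to DMSO and reference-inhibitor controls · Replicates – tested once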
M1 antag: M1 muscarinic receptor (rat) antagonism. P08482. CHO-M1 cells, Fluo-4 calcium, ACh EC80 antagonist mode; stronger effect = lower value. B-score at 10 µM. actives 3.4% (n = 64,000). AID 628;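 active means calcium fluorescence response, raw or row-and-column corrected B-score, differing from the plate sample mean either way at a set confidence level, mostly lower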
D1 PAM confirm: D1 receptor (human) allosteric modulation, confirmed; shares compounds with D1 mod; HEK293 D1 CRE-luciferase, dopamine EC30 potentiation; stronger effect = higher value; luminescence at 10 µM; actives 88% (n = 2,200); AID 642;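 active means luminescence in either of two replicates above the same-plate mean plus 3 SD of the low-dose dopamine control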
D1 no dopamine: activates D1 CRE-luciferase signal without dopamine present. shares compounds with D1 mod. HEK293 D1 CRE-luciferase, luminescence, no dopamine; stronger effect = higher value. luminescence at 10 µM. actives 0.8% (n = 1,900). AID 646; in the data active means luminescence above about 3900
Isoprot counter: counter-screen for D1 modulators: isoproterenol response in HEK293 cells; HEK293 D1 CRE-luciferase, isoproterenol EC30 counter-screen; stronger effect = higher value; shares compounds with D1 mod; luminescence at 10 µM; actives 63% (n = 2,200); AID 647;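 active means luminescence in either replicate above plate mean of wells with a partly effective reference agonist dose plus 3 SD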;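 further: isoproterenol raises cAMP through native beta-adrenoceptor Gs so signal bypasses D1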
* hit, by the source's call; i = inactive; ? = inconclusive; / = not tested or not shown. This is a sample that favours compounds with a hit; in the whole collection about 9.5% have one here.

SMILES | M1 ag | mHtt clearance | D1 mod | Jurkat viability | HEK293 NFkB inh | M1 antag | D1 PAM confirm | D1 no dopamine | Isoprot counter
Cn1c(=O)cc(SCC(=O)NCC2CCCO2)c2ccccc21 (stereo unspecified) | -0.13 | 24 | -0.53 | 3 | 3 | 0.31 | / | / | /
COc1ccc(C2C(C#N)=C(C)NC3=C2C(=O)c2ccccc23)cc1 (stereo unspecified) | -0.72 | -137 | / | / | / | -0.82 | / | / | /
Cc1cc(=O)c2n(Cc3ccc(Cl)cc3)nc[n+]2[nH]1 | -0.01 | / | 4.7* | 0 | 2 | 0.82 | 8876* | 1700 | 2852
N#Cc1ccccc1Cn1c(-c2cscn2)nc2ccccc21 | 0.88 | -22 | 13* | 5 | 19 | 0.055 | 15376* | 1480 | 4728*
CCn1c2ccccc2c2nnc(SCCCn3c(=O)[nH]c4ccccc43)nc21 | 0.22 | 30 | 9.6* | 6 | 12 | -1.4 | 10684* | 1736 | 3096
COc1ccc(Cc2c(O)nc(SCC(=O)N3CCCCCC3)[nH]c2=O)cc1 | / | 50 | / | / | / | / | / | / | /
C=CCn1c(N)c(C(=O)OCCC)c2nc3ccccc3nc21 | 1.3 | / | 1.6 | 1 | 25 | -0.01 | / | / | /
CCNc1nc(SCC(=O)OC)nc(N2CCOCC2)n1 | 1.1 | / | 6.4* | / | 14 | -0.021 | 18868* | 1512 | 4012*
COc1ccc(-c2ccc(=O)[nH]n2)cc1 | 0.69 | i | 8.2* | / | 21 | 0.017 | 10236* | 1400 | 4044*
Cc1ccccc1C(=O)Nc1ccc2nc3n(c(=O)c2c1)CCC3 | -1.1 | -27 | / | 1 | -7 | -0.051 | / | / | /
CCCc1cc(NCC2CCCO2)n2c(nc3ccccc32)c1C#N (stereo unspecified) | / | 16 | / | / | / | / | / | / | /
Cc1ccc(S(=O)(=O)NCCCNC(=O)N2CCOCC2)cc1 | 0.14 | 6 | 3* | -4 | -3 | -0.43 | 5144 | 1760 | 2244
CSC1=NCCN1C(=O)c1ccco1 | 0.48 | -16 | 2.9 | -1 | 21 | 0.14 | / | / | /
Cc1nc(SCC(=O)Nc2c(C)n(C)n(-c3ccccc3)c2=O)n[nH]1 | -0.032 | -6 | -0.6 | 0 | 9 | 0.71 | / | / | /
CCOC(=O)c1nc(-c2ccccc2)oc1N(C)C | 0.32 | / | 4* | 10 | 7 | 0.57 | 9692* | 1608 | 3216
CCOc1ccc(-c2noc(CCC(=O)NC)n2)cc1OCC | / | / | 12* | -1 | -2 | / | 19240* | 1568 | 4300*
O=C(C1CCC1)N1CCc2cc(S(=O)(=O)N3CCN(c4ccccn4)CC3)ccc21 | -0.065 | / | 6.1* | 0 | 10 | -0.41 | 10104* | / | 3712*
Cc1noc(C)c1CSc1nnc(-c2cc(Cl)ccc2Cl)n1N | -0.63 | ? | 9.5* | / | 7 | 0.92 | 25992* | 1756 | 5704*
NC(=O)C1(N2CCCCC2)CCN(c2ccc3nnc(-c4ccccc4)n3n2)CC1 | -0.07 | ? | 11* | -4 | 7 | -0.45 | 18940* | / | 3956*
COc1ccc(C2C(C(=O)N3CCC(C)CC3)c3ccccc3C(=O)N2C)cc1 (stereo unspecified) | 0.23 | -49 | 0.082 | / | 20 | -0.6 | / | / | /
COc1ccc(NC(=O)C2CCN(S(=O)(=O)c3cccc4cccnc34)CC2)cc1OC | -0.0065 | / | 3.6* | 0 | 15 | -0.98 | 13296* | 1648 | 3148*
COc1ccc(-c2nc3n(n2)C(c2ccccc2)C2=C(CCCC2=O)N3)cc1OC (stereo unspecified) | 0.44 | / | 1.1 | 0 | 7 | 0.44 | / | / | /
O=C1N/C(=N/c2ccccn2)SC1Cc1ccccc1 (stereo unspecified) | 0.088 | / | 4.5* | 5 | 25 | 0.099 | 9704* | 1888 | 2576
C=CCNc1nc2c(c(=O)[nH]c(=O)n2C)n1CCCCC | 1.1 | / | 6.6* | -1 | 4 | 0.23 | 23492* | 1616 | 4432*
